Assay [1] has as its target T1, Peroxisome proliferator-activated receptor gamma (Homo sapiens) (UniProt P37231).
T1 sequence (whole entry): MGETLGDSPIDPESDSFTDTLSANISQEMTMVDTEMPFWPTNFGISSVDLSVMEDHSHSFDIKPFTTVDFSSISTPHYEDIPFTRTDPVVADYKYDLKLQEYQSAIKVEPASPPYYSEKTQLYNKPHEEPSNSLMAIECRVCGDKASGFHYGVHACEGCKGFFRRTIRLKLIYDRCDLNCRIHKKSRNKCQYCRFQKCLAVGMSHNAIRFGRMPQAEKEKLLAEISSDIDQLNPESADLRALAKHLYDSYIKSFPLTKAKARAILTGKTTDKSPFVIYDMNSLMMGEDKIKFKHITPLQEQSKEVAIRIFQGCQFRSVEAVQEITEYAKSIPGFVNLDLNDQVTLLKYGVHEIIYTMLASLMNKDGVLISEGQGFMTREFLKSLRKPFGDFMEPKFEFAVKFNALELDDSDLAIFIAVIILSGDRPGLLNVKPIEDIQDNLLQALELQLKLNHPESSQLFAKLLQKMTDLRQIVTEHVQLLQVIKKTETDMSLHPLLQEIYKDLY
Briefly: Stabilization of PPARgamma LBD (unknown origin) assessed as change in melting temperature by differential scanning fluorimetry.

The target in assay [2] is T1, Peroxisome proliferator-activated receptor gamma (Homo sapiens). Description: Stabilization of PPARgamma LBD (unknown origin) assessed as melting temperature at 14 uM by differential scanning fluorimetry. Put shortly:
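Differential scanning fluorimetry of PPARγ LBD (3.5 µM) with or without ligand at 14 µM (four equivalents) to obtain melting temperature. n ≥ 3, mean ± s.d.; with vs without compound compared by unpaired t-test.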

A short description of assay [3]: Stabilization of PPARgamma LBD (unknown origin)/FITC-labeled PGC-1alpha (unknown origin) protein-protein interaction assessed as dissociation constant by fluorescence anisotropy assay. Further details: species or system Homo sapiens. Put shortly:
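Fluorescence anisotropy coactivator interaction assay: PPARγ LBD titrated to fluorophore-labelled PGC-1α peptide (10 nM) with DMSO or ligand at 10 µM. n = 3; representative data shown as mean ± s.d.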

Assay [4] has as its target T1, Peroxisome proliferator-activated receptor gamma (Homo sapiens). Briefly: Binding affinity to PPARgamma LBD (unknown origin) assessed as increase in thermal stability by differential scanning fluorimetry. The note with it: filed as partial agonist.
Assay [5] shares this target. Description: Stabilization of PPARgamma LBD (unknown origin) assessed as change in melting temperature in presence of GW9662 by differential scanning fluorimetry.
Assay [6] shares this target. Briefly: Stabilization of PPARgamma LBD (unknown origin) assessed as change in melting temperature in presence of SR16832 by differential scanning fluorimetry.

The source made the active and inactive calls. The calls are words filed in the database; no cut-off is given here.

`O=C(Nc1ccccc1)c1cc([N+](=O)[O-])ccc1Cl`: in assay [1], the shift in melting temperature (ΔTm) was 3.9 °C.

`O=C(O)c1ccc(-c2nn(C(=O)c3c(Cl)cccc3C(F)(F)F)c3ccccc23)cc1`: the Tm in assay [2] was found to be 50.2 °C. Also, the equilibrium dissociation constant (Kd) in assay [3] amounted to 710 nM. In addition, the outcome in assay [4] was Active. Besides, the results for the ΔTm in assay [5] and in assay [6] were 1.1 °C and -0.6 °C, respectively.

Consider `COc1ccc2nccc(NC(=O)c3cc([N+](=O)[O-])ccc3Cl)c2c1`, for which the thermal shift (ΔTm) in assay [1] is 4.4 °C.

`CN(CCOc1ccc(CC2SC(=O)NC2=O)cc1)c1ccccn1` (stereo not given) [ROSIGLITAZONE]: the Kd in assay [3] came out at 370 nM. The shift in melting temperature (ΔTm) was 0 °C in assay [5] and -0.1 °C in assay [6].

The values above are taken from ChEMBL document CHEMBL5126597, “Indazole MRL-871 interacts with PPARγ via a binding mode that induces partial agonism” (Bioorg Med Chem, 2022).
